# Laboratory results reported in ChEMBL document CHEMBL1255285, “Spontaneous deletion of the methicillin resistance determinant, mecA, partially compensates for the fitness cost associated with high-level vancomycin resistance in Staphylococcus aureus” (2008).
# Tests used:
# Format in all cases: functional
# Staphylococcus aureus [1] = experiment: Antimicrobial activity against homotypic oxacillin resistant and vancomycin intermediate resistant Staphylococcus aureus isolate 5827 by broth microdilution method
# How it was run: (§1)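 Broth microdilution MIC in cation-adjusted Mueller-Hinton broth per CLSI (formerly NCCLS) guidelines. Strains were routinely grown in brain heart infusion broth or agar at 37°C with shaking at 220 rpm. Vancomycin-passaged derivatives were raised by serial broth passage through 0.5 to 32 µg/ml vancomycin, then maintained on BHI agar with 32 µg/ml vancomycin.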
# Staphylococcus aureus [2] = experiment: Antimicrobial activity against heterotypic oxacillin resistant and vancomycin intermediate resistant Staphylococcus aureus isolate 5836 by broth microdilution method; how it was run: as §1
# Staphylococcus aureus [3] = experiment: Antimicrobial activity against oxacillin sensitive and tetracycline resistant Staphylococcus aureus isolate 450MHomodeltamecA with mecA::tetM genotype by broth microdilution method; how it was run: as §1
# Staphylococcus aureus [4] = experiment: Antimicrobial activity against homotypic oxacillin resistant and vancomycin resistant Staphylococcus aureus isolate 3130V32 by broth microdilution method; how it was run: as §1
# Staphylococcus aureus [5] = experiment: Antimicrobial activity against homotypic oxacillin resistant Staphylococcus aureus isolate 450MHomo by broth microdilution method; how it was run: as §1
# Staphylococcus aureus [6] = experiment: Antimicrobial activity against homotypic oxacillin resistant and vancomycin resistant Staphylococcus aureus isolate 5836V32 by broth microdilution method; how it was run: as §1
# Staphylococcus aureus [7] = experiment: Antimicrobial activity against oxacillin sensitive and vancomycin resistant Staphylococcus aureus isolate 5836VR by broth microdilution method
# How it was run: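 MIC by broth microdilution in cation-adjusted Mueller-Hinton broth, following CLSI (formerly NCCLS) guidelines. The isolate came from an MRSA parent passaged in broth through stepwise vancomycin (0.5 to 32 µg/ml). It was then kept on BHI agar with 32 µg/ml vancomycin and selected as unable to grow on 6 µg/ml oxacillin. Routine growth was in BHI at 37°C.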
# Staphylococcus aureus [8] = experiment: Antimicrobial activity against oxacillin sensitive and vancomycin resistant Staphylococcus aureus isolate 3130VR by broth microdilution method; how it was run: as §1
# Staphylococcus aureus [9] = experiment: Antimicrobial activity against homotypic oxacillin resistant and vancomycin resistant Staphylococcus aureus isolate 5827V32 by broth microdilution method; how it was run: as §1
# Staphylococcus aureus [10] = experiment: Antimicrobial activity against oxacillin sensitive and vancomycin resistant Staphylococcus aureus isolate VP32 by broth microdilution method; how it was run: as §1
# Staphylococcus aureus [11] = experiment: Antimicrobial activity against homotypic oxacillin resistant and vancomycin sensitive Staphylococcus aureus isolate 3130 by broth microdilution method; how it was run: as §1
# Staphylococcus aureus [12] = experiment: Antimicrobial activity against oxacillin sensitive Staphylococcus aureus isolate 450MHomoex with SCCmec excised genotype by broth microdilution method; how it was run: as §1
# Staphylococcus aureus [13] = experiment: Antimicrobial activity against oxacillin sensitive and tetracycline and vancomycin resistant Staphylococcus aureus isolate 3130V32deltamecA with mecA::tetM genotype by broth microdilution method; how it was run: as §1
Compound,MIC (Staphylococcus aureus [1]),MIC (Staphylococcus aureus [2]),MIC (Staphylococcus aureus [3]),MIC (Staphylococcus aureus [4]),MIC (Staphylococcus aureus [5]),MIC (Staphylococcus aureus [6]),MIC (Staphylococcus aureus [7]),MIC (Staphylococcus aureus [8]),MIC (Staphylococcus aureus [9]),MIC (Staphylococcus aureus [10]),MIC (Staphylococcus aureus [11]),MIC (Staphylococcus aureus [12]),MIC (Staphylococcus aureus [13])
Cc1onc(-c2ccccc2)c1C(=O)N[C@@H]1C(=O)N2[C@@H]1SC(C)(C)[C@@H]2C(=O)O [OXACILLIN],> 8 µg/mL,> 8 µg/mL,0.5 µg/mL,> 8 µg/mL,> 8 µg/mL,> 8 µg/mL,0.25 µg/mL,0.5 µg/mL,> 8 µg/mL,0.5 µg/mL,> 8 µg/mL,0.5 µg/mL,0.5 µg/mL
CN[C@H](CC(C)C)C(=O)N[C@H]1C(=O)N[C@@H](CC(N)=O)C(=O)N[C@H]2C(=O)N[C@H]3C(=O)N[C@H](C(=O)N[C@H](C(=O)O)c4cc(O)cc(O)c4-c4cc3ccc4O)[C@H](O)c3ccc(c(Cl)c3)Oc3cc2cc(c3O[C@@H]2O[C@H](CO)[C@@H](O)[C@H](O)[C@H]2O[C@H]2C[C@](C)(N)[C@H](O)[C@H](C)O2)Oc2ccc(cc2Cl)[C@H]1O [VANCOMYCIN],–,8 µg/mL,–,32 µg/mL,–,32 µg/mL,32 µg/mL,32 µg/mL,32 µg/mL,32 µg/mL,–,–,32 µg/mL
